From ChEMBL document CHEMBL4184298, “Development of Potent Inhibitors of Receptor Tyrosine Kinases by Ligand-Based Drug Design and Target-Biased Phenotypic Screening” (J Med Chem, 2018)

How the values were obtained:
[1] = target: T1, Receptor-type tyrosine-protein kinase FLT3 (Homo sapiens, UniProt P36888); assay: Inhibition of wild-type human partial length FLT3 (V592 to Y969 residues) expressed in bacterial expression system using poly [Glu, Try] 4:1 as substrate in presence of [gamma-33P]ATP
T1 sequence (P36888 whole entry): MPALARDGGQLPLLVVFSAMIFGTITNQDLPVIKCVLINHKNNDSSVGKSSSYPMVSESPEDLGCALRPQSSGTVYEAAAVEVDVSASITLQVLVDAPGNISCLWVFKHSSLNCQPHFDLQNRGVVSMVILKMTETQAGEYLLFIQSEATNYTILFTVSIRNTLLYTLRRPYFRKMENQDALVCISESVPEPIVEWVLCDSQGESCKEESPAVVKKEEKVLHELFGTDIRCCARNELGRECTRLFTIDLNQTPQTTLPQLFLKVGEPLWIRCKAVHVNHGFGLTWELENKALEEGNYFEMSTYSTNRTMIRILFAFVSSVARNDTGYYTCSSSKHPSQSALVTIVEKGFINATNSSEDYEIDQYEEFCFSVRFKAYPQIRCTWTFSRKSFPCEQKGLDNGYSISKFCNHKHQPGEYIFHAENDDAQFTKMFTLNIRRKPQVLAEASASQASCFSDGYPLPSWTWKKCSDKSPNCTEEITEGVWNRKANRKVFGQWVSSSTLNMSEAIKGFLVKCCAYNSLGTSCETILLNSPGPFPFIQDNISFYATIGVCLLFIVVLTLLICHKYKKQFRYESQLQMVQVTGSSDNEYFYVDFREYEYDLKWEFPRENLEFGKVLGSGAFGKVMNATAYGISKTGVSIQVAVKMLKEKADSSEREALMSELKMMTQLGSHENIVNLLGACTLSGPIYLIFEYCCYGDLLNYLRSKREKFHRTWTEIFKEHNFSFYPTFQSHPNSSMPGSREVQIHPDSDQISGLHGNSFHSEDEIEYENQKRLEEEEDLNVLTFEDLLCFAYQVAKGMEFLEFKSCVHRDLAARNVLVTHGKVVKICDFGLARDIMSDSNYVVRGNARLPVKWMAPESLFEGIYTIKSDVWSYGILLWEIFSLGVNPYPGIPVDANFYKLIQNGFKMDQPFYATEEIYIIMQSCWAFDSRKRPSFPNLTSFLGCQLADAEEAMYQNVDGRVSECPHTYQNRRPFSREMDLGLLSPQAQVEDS

[2] = target: Proto-oncogene tyrosine-protein kinase receptor Ret (Homo sapiens, UniProt P07949); assay: Inhibition of wild-type human partial length RET (E713 to D1014 residues) expressed in bacterial expression system using poly [Glu, Try] 4:1 as substrate in presence of [gamma-33P]ATP
Outline: (§1)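 Radiometric assay on recombinant kinase: ³³P incorporation into the kinase substrate was measured and activity was expressed relative to a DMSO control.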

[3] = target: Serine/threonine-protein kinase mTOR (Homo sapiens, UniProt P42345); assay: Inhibition of wild-type human partial length MTOR (L1382 to W2549 residues) expressed in mammalian expression system using poly [Glu, Try] 4:1 as substrate in presence of [gamma-33P]ATP; outline: as §1
[4] = target: Mast/stem cell growth factor receptor Kit (Homo sapiens, UniProt P10721); assay: Inhibition of wild-type human partial length KIT (I571 to D952 residues) expressed in bacterial expression system using poly [Glu, Try] 4:1 as substrate in presence of [gamma-33P]ATP; outline: as §1
Aurora kinase A = target: T2, Aurora kinase A (Homo sapiens, UniProt O14965); assay: Inhibition of human partial length Aurora A (E122 to K401 residues) expressed in mammalian expression system using poly [Glu, Try] 4:1 as substrate in presence of [gamma-33P]ATP; outline: as §1
T2 sequence (O14965 whole entry): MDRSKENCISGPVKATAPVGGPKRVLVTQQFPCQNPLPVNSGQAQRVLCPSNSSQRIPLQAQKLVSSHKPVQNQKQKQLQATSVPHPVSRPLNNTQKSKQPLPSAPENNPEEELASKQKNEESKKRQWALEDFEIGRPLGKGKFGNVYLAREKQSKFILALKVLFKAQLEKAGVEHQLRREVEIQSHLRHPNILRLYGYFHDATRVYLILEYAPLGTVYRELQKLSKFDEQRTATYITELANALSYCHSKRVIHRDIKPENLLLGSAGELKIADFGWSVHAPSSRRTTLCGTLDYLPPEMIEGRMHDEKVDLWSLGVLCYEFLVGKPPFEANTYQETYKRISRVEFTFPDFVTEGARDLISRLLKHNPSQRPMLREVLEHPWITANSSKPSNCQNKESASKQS

[5] = target: T3, Tyrosine-protein kinase receptor TYRO3 (Homo sapiens, UniProt Q06418); assay: Inhibition of wild-type human partial length TYRO3 (S497 to T814 residues) expressed in bacterial expression system using poly [Glu, Try] 4:1 as substrate in presence of [gamma-33P]ATP; outline: as §1
T3 sequence (Q06418 whole entry): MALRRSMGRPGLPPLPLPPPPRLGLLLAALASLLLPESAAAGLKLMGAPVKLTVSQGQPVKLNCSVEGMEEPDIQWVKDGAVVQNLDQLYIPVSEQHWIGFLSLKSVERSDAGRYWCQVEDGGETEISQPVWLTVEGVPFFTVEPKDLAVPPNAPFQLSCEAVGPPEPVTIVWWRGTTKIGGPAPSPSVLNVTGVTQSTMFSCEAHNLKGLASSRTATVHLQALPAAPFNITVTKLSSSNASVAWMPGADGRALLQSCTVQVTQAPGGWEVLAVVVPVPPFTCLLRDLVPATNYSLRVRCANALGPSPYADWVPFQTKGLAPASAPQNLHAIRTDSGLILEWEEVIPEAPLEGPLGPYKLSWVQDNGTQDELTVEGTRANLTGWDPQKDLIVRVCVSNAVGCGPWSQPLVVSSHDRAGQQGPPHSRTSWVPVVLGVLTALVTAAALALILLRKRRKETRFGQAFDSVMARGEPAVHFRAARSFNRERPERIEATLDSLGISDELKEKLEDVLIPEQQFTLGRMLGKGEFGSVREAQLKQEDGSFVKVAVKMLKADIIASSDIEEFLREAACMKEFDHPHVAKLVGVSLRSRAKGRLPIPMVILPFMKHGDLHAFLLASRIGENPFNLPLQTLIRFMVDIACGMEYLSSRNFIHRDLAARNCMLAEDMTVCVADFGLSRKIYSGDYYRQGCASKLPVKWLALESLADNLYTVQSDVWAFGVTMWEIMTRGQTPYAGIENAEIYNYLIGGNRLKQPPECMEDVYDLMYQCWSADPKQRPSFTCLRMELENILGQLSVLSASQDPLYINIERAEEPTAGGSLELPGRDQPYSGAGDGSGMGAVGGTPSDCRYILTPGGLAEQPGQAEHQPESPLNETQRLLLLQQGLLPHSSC

[6] = target: Hepatocyte growth factor receptor (Homo sapiens, UniProt P08581); assay: Inhibition of wild-type human partial length MET (D1010 to S1367 residues) expressed in bacterial expression system using poly [Glu, Try] 4:1 as substrate in presence of [gamma-33P]ATP; outline: as §1
Chain of Hepatocyte growth factor receptor (P08581 whole entry, the tested form may be a part): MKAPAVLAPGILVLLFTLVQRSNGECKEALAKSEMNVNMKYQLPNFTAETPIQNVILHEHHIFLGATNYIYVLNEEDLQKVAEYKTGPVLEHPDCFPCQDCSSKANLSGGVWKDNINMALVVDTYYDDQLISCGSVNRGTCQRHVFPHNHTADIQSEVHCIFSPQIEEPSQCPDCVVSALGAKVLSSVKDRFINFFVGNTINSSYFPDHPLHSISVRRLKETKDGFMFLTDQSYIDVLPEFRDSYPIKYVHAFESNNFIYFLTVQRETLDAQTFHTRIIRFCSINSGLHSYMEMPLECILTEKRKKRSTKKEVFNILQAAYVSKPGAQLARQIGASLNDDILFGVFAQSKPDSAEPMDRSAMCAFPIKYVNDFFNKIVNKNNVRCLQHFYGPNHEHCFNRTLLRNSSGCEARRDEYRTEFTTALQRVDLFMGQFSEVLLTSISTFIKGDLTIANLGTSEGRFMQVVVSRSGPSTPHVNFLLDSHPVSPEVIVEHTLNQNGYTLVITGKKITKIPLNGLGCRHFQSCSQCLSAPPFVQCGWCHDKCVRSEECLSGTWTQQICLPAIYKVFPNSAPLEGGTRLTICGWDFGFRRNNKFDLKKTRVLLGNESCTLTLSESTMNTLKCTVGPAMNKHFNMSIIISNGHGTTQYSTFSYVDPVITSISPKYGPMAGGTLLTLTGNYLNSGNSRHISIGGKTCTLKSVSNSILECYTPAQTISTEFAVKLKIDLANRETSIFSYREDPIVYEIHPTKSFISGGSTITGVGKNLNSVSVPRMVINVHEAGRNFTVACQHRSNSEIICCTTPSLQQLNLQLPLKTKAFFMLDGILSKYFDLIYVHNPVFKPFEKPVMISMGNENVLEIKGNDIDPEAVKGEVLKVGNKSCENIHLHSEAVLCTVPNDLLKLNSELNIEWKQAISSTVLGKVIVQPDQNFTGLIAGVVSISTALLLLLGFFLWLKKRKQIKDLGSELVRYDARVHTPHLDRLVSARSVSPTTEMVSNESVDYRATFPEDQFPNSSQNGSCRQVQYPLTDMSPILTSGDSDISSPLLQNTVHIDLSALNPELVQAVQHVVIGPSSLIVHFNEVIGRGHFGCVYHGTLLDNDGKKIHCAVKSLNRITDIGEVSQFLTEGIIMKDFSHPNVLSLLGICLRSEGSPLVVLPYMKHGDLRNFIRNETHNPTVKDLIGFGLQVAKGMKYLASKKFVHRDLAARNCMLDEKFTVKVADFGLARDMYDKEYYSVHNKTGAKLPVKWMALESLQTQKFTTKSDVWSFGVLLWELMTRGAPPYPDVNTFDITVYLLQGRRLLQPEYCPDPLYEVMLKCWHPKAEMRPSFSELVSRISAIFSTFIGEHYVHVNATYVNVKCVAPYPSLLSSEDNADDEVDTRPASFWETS

Chain of Mast/stem cell growth factor receptor Kit (P10721 whole entry, the tested form may be a part): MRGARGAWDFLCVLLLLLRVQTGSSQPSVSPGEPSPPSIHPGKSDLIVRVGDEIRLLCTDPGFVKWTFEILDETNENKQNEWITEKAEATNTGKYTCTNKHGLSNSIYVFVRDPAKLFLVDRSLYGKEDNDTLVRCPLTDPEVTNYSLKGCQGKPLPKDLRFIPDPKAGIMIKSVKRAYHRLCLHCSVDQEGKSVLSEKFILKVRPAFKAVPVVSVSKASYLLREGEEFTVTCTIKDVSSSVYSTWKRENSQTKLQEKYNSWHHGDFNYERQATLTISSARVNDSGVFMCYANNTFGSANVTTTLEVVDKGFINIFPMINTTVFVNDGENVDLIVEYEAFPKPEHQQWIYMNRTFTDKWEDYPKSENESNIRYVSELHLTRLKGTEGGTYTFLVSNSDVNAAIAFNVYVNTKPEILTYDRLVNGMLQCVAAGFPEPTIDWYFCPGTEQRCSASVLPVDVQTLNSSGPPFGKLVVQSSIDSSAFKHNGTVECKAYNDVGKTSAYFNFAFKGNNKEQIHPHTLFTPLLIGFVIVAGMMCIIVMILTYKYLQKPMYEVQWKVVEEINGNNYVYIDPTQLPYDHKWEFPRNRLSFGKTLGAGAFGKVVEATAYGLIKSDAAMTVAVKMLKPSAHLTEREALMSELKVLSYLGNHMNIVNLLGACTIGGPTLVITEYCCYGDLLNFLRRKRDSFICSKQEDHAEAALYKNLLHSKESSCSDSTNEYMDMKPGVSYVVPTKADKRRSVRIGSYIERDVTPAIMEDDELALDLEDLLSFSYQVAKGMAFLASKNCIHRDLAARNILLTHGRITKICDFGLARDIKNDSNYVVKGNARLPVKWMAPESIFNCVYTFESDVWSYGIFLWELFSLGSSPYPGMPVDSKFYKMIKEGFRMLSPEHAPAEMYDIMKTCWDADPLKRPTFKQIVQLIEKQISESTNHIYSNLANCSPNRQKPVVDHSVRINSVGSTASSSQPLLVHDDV
Chain of Proto-oncogene tyrosine-protein kinase receptor Ret (P07949 whole entry, the tested form may be a part): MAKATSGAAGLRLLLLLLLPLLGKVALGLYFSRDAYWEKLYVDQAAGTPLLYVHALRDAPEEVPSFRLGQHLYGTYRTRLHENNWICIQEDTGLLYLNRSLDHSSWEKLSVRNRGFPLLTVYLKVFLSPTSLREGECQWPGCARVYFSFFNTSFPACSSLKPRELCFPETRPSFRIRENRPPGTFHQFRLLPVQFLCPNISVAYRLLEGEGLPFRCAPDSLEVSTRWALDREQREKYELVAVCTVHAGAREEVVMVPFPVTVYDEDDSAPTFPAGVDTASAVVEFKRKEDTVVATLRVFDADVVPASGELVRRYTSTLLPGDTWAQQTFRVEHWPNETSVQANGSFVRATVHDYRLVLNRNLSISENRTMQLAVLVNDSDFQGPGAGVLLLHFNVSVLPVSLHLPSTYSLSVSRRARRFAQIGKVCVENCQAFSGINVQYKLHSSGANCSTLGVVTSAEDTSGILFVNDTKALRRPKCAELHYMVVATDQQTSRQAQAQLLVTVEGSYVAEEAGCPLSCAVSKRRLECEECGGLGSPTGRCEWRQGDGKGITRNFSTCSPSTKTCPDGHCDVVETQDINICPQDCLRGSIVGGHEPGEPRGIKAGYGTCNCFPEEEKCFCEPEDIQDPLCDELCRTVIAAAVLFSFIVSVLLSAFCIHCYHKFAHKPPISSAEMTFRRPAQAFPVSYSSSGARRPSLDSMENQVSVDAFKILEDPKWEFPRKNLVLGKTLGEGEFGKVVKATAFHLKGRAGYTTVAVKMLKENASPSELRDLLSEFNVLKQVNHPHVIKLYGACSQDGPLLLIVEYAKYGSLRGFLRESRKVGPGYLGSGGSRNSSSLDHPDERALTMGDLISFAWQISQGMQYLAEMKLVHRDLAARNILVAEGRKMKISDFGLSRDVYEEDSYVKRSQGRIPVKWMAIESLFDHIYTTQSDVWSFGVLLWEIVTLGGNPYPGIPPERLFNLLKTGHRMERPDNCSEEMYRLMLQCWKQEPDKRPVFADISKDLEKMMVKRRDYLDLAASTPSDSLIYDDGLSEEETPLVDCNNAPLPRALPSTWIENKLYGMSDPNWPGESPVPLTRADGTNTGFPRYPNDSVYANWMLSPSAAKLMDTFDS

Row | SMILES | IC50 [1] [nM] | IC50 [2] [nM] | IC50 [3] [nM] | IC50 [4] [nM] | IC50 (Aurora kinase A) [nM] | IC50 [5] [nM] | IC50 [6] [nM]
1 | CCN1CCN(c2ccc(-c3nn(Cc4cn(Cc5ccccc5)nn4)c4nc(NC)ncc34)cn2)CC1 | > 10000 | 6200 | > 10000 | > 10000 | > 10000 | 1900 | 6300
2 | CNc1ncc2c(-c3ccc(N4CCN(C)CC4)nc3)nn(CC3CCCC3)c2n1 | 8 | 60 | > 10000 | 360 | 30 | 3670 | 3500
3 | CNc1ncc2c(-c3ccc(N4CCNCC4)nc3)nn(Cc3cn(-c4ccsc4C(=O)OC)nn3)c2n1 | 860 | 430 | > 10000 | > 10000 | 790 | > 10000 | > 10000
4 | Nc1nc(Nc2ccc3c(c2)CC[C@@H](N2CCCC2)CC3)nn1-c1cc2c(nn1)-c1ccccc1CCC2 [BEMCENTINIB] | 0.9 | 3 | > 10000 | 1000 | 26 | 17 | 3400
5 | CNc1ncc2c(-c3ccc(N4CCN(C(=O)C(C)(C)C)CC4)nc3)nn(Cc3cn(Cc4ccccc4)nn3)c2n1 | 1200 | 4000 | > 10000 | > 10000 | 840 | > 10000 | > 10000
6 | CNc1ncc2c(-c3ccc(N4CCNCC4)cc3)nn(Cc3cn(Cc4ccccc4)nn3)c2n1 | > 10000 | > 10000 | > 10000 | > 10000 | > 10000 | > 10000 | > 10000

More lines, now with the values ahead:

Row | IC50 [1] [nM] | IC50 [2] [nM] | IC50 [3] [nM] | IC50 [4] [nM] | IC50 (Aurora kinase A) [nM] | IC50 [5] [nM] | IC50 [6] [nM] | SMILES
7 | 250 | 1200 | > 10000 | > 10000 | 560 | > 10000 | > 10000 | CNc1ncc2c(-c3ccc(OC)cc3)nn(CC3OCCO3)c2n1
8 | 100 | 160 | > 10000 | 7500 | 660 | > 10000 | > 10000 | CNc1ncc2c(-c3ccc(N4CCNCC4)nc3)nn(CC3OCCO3)c2n1
9 | 700 | 900 | > 10000 | > 10000 | 730 | > 10000 | > 10000 | CNc1ncc2c(-c3ccc(N4CCN(C)CC4)nc3)nn(Cc3cn(Cc4ccccc4)nn3)c2n1
10 | 20 | 50 | > 10000 | 1100 | 160 | > 10000 | 2100 | CNc1ncc2c(-c3ccc(N4CCNCC4)nc3)nn(CC3CCCC3)c2n1
11 | 300 | > 10000 | > 10000 | > 10000 | 610 | > 10000 | > 10000 | CNc1ncc2c(-c3ccc(N4CCN(C(=O)C(C)(C)C)CC4)nc3)nn(CC3CCCC3)c2n1
12 | 100 | 440 | > 10000 | 1800 | 280 | > 10000 | > 10000 | CCN1CCN(c2ccc(-c3nn(CC4CCCC4)c4nc(NC)ncc34)cn2)CC1
